From ChEMBL document CHEMBL4145666, “In Search of Selectivity in Inhibition of ADAM10” (ACS Med Chem Lett, 2018)

How the values were obtained:
[1] = molecular target: Macrophage metalloelastase (Homo sapiens, UniProt P39900); assay: Inhibition of recombinant human MMP12 catalytic domain using Mca-PLGL-DpaAR-NH2 as substrate by fluorescence spectrophotometric method
Outline: (§1)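 Enzymes and their substrates were obtained as in earlier work, and inhibition was run by a previously reported protocol. Ki values were measured in triplicate.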

[2] = molecular target: Neutrophil collagenase (Homo sapiens, UniProt P22894); assay: Inhibition of recombinant human MMP8 catalytic domain (Phe99 to Gln269 residues) expressed in Escherichia coli using McaKPLGL-Dpa-AR-NH2 as substrate by fluorescence spectrophotometric method; outline: as §1
Sequence of Neutrophil collagenase (P22894 whole entry, the tested form may be a part): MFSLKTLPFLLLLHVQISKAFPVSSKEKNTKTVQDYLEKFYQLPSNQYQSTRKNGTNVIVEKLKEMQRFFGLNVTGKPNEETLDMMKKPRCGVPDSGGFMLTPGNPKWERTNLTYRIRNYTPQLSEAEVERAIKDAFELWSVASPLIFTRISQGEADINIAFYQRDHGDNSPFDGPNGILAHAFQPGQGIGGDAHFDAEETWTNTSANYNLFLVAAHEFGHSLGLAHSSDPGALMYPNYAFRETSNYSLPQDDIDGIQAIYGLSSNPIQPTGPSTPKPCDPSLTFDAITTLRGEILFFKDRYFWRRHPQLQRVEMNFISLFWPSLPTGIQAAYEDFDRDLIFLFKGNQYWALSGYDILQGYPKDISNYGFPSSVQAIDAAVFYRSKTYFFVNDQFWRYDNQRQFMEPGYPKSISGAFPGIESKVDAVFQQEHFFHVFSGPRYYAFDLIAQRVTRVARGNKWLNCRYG

[3] = molecular target: T1, Disintegrin and metalloproteinase domain-containing protein 10 (Homo sapiens) (UniProt O14672); assay: Inhibition of recombinant human C-terminal His10-tagged ADAM10 (Thr214 to Glu672 residues) expressed in baculovirus infected Sf21 cells at 10 uM using McaKPLGL-Dpa-AR-NH2 as substrate by fluorescence spectrophotometric method relative to control
T1 sequence (whole entry): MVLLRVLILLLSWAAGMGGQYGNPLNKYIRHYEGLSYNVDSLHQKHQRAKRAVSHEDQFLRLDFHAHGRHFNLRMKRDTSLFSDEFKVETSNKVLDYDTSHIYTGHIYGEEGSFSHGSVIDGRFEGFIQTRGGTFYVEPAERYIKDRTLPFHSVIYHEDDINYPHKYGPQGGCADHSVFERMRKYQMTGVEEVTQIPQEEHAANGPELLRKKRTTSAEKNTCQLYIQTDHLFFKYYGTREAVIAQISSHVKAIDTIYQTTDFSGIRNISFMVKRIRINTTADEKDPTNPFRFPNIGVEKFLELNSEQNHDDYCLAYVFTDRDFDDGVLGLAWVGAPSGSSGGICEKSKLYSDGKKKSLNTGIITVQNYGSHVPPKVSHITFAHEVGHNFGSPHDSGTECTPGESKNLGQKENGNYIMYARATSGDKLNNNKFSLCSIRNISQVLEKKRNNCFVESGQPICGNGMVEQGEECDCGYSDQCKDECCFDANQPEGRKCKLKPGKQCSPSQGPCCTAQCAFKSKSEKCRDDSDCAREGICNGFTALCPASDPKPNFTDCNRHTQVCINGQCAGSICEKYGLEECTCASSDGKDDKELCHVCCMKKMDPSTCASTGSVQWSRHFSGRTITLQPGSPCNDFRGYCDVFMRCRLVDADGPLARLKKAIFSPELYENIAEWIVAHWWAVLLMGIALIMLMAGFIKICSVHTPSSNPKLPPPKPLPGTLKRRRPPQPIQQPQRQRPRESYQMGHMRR
Outline: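 Single inhibitor concentration of 10 μM, reported as percent inhibition. Enzymes and substrates as in earlier work, with inhibition run by a previously reported protocol.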

[4] = molecular target: Disintegrin and metalloproteinase domain-containing protein 17 (Homo sapiens, UniProt P78536); assay: Inhibition of recombinant human C-terminal His6-tagged ADAM17 (Arg215 to Asn671 residues) expressed in baculovirus infected Sf21 cells using Mca-PLAQAV-Dpa-RSSSR-NH2 as substrate by fluorescence spectrophotometric method; outline: as §1
Sequence of Disintegrin and metalloproteinase domain-containing protein 17 (P78536 whole entry, the tested form may be a part): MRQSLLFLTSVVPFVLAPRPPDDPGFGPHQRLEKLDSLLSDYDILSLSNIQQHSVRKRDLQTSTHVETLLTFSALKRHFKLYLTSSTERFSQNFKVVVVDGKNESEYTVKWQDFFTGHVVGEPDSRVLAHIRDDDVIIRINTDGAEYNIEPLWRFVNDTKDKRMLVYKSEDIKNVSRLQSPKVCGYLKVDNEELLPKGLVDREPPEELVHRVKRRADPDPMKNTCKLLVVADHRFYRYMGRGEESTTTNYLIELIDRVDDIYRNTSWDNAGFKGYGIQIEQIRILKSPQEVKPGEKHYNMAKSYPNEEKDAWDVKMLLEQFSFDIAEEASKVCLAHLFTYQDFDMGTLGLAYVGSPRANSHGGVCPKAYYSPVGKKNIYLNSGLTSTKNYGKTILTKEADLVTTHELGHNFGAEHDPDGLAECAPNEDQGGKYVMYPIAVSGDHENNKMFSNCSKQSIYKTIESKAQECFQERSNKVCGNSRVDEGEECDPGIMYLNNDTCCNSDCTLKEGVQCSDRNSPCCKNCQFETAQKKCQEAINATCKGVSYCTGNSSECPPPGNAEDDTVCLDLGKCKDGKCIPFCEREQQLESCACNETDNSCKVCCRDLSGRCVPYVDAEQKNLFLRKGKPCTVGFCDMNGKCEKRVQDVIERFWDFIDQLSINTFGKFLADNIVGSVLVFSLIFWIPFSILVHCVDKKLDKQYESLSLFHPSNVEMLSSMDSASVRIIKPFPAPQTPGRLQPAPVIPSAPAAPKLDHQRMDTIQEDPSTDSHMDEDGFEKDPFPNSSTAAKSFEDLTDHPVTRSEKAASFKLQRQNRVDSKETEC

Sequence of Macrophage metalloelastase (P39900 whole entry, the tested form may be a part): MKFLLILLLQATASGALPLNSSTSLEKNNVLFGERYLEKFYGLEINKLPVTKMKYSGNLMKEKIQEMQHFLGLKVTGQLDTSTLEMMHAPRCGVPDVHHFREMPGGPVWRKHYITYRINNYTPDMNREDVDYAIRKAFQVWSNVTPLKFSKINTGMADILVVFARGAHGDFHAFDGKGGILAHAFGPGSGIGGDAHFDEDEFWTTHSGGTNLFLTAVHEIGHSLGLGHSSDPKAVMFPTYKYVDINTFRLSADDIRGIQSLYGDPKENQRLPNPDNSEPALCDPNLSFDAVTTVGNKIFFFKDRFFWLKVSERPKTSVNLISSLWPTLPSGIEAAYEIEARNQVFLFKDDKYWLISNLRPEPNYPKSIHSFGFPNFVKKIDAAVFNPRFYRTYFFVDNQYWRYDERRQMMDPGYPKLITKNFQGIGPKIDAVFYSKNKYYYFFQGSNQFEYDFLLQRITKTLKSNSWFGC

## CN1CC2(CC2)C[C@H](C(=O)NO)[C@H]1C(=O)N1CCN(c2ccc(C(F)(F)F)cn2)CC1
[1]
  Ki: 29.5 nM
[2]
  Ki: 3.01 nM
[3]
  inhibition: 3%
[4]
  Ki: 61 nM
